According to ChEMBL document CHEMBL1137744, “Parallel synthesis, molecular modelling and further structure-activity relationship studies of new acylthiocarbamates as potent non-nucleoside HIV-1 reverse transcriptase inhibitors” (Eur J Med Chem, 2009):

Legend:
[1] = Cytotoxicity against human MT4 cells by MTT assay; format: cell-based
How it was run: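 Uninfected (mock-infected) MT-4 cells were exposed to compound and viability was read by MTT. CC50 is the concentration cutting viability by 50%. Values are means of three separate experiments, with triplicate samples varying by less than 10%.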

[2] = tested on: Human immunodeficiency virus 1; experiment: Antiviral activity against HIV1 3B infected in human MT4 cells assessed as inhibition of virus-induced cytopathogenicity by MTT assay; format: functional, organism-based; conditions: Human immunodeficiency virus 1, 3B
How it was run: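 MT-4 cells infected with HIV-1 and read by MTT viability. EC50 is the concentration giving 50% protection of cells from virus-induced cytopathogenicity. Values are means of three separate experiments, with variation among triplicate samples under 10%.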

[3] = Selectivity index, ratio of CC50 for human MT4 cells to EC50 for HIV1 3B; format: toxicity, cell-based; conditions: read-out: Ratio CC50/EC50
How it was run: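 Computed as CC50/EC50. Both come from MTT readings in MT-4 cells: CC50 is 50% viability loss in mock-infected cells, and EC50 is 50% protection from HIV-1-induced cytopathogenicity. Each is the mean of three experiments.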

SMILES | CC50 [1] [µM] | EC50 [2] [µM] | selectivity ratio [3]
Cc1ccc(N(C(=O)c2cccc(Cl)c2Cl)C(=S)OCCN2C(=O)c3ccccc3C2=O)cc1 | 35 | 0.2 | 175
O=C1c2ccccc2C(=O)N1CCOC(=S)N(C(=O)c1ccc(Cl)c([N+](=O)[O-])c1)c1ccccc1 | 51 | 0.35 | 146
O=C1c2ccccc2C(=O)N1CCOC(=S)N(C(=O)c1ccc(Cl)c(Cl)c1)c1ccccc1 | 52 | 0.5 | 104
O=C1c2ccccc2C(=O)N1CCOC(=S)N(C(=O)c1ccco1)c1ccc(Cl)cc1Cl | > 100 | 2.6 | > 38
O=C1c2ccccc2C(=O)N1CCOC(=S)N(C(=O)c1c(F)cccc1F)c1ccc(Cl)cc1 | 39 | 0.02 | 1950
O=C1c2ccccc2C(=O)N1CCOC(=S)N(C(=O)c1cccc([N+](=O)[O-])c1)c1ccc(Cl)cc1 | 18 | 0.0015 | 12000
O=C1c2ccccc2C(=O)N1CCOC(=S)N(C(=O)c1c(Cl)cccc1Cl)c1ccc(Cl)cc1 | 20 | 5.6 | 3.6
O=C1c2ccccc2C(=O)N1CCOC(=S)N(C(=O)c1ccc(Cl)cc1Cl)c1ccc(Cl)cc1 | 18 | 0.03 | 600
Cc1ccc(N(C(=O)c2ccc(F)cc2F)C(=S)OCCN2C(=O)c3ccccc3C2=O)cc1 | 20 | 0.03 | 667
O=C1c2ccccc2C(=O)N1CCOC(=S)N(C(=O)c1ccco1)c1ccc(Cl)c(Cl)c1 | 100 | 0.69 | 145
Cc1ccc(N(C(=O)c2ccc([N+](=O)[O-])cc2Cl)C(=S)OCCN2C(=O)c3ccccc3C2=O)cc1 | 17 | 0.09 | 189
Cc1ccc(N(C(=O)c2ccc([N+](=O)[O-])cc2)C(=S)OCCN2C(=O)c3ccccc3C2=O)cc1 | 58 | 0.03 | 1930
COc1cccc(OC)c1C(=O)N(C(=S)OCCN1C(=O)c2ccccc2C1=O)c1ccc(C)cc1 | 36 | 22 | 1.6
O=C1c2ccccc2C(=O)N1CCOC(=S)N(C(=O)c1cccs1)c1ccc(Cl)cc1 |  | 0.008 | 
Cc1ccc(N(C(=O)c2ccc(Cl)cc2Cl)C(=S)OCCN2C(=O)c3ccccc3C2=O)cc1 | 49 | 0.3 | 163
Cc1ccc(N(C(=O)c2ccc(Cl)c(Cl)c2)C(=S)OCCN2C(=O)c3ccccc3C2=O)cc1 | 17 | 0.05 | 340
O=C1c2ccccc2C(=O)N1CCOC(=S)N(C(=O)c1ccco1)c1cccc(Cl)c1Cl | 100 | > 100 | 
Cc1ccccc1C(=O)N(C(=S)OCCN1C(=O)c2ccccc2C1=O)c1ccc(Cl)cc1 | 21 | 0.04 | 525
Cc1ccc(N(C(=O)c2ccc(Br)c(C)c2)C(=S)OCCN2C(=O)c3ccccc3C2=O)cc1 | > 100 | 0.05 | > 2000
O=C1c2ccccc2C(=O)N1CCOC(=S)N(C(=O)c1ccco1)c1ccc(Cl)cc1 |  | 0.007 | 
O=C1c2ccccc2C(=O)N1CCOC(=S)N(C(=O)c1ccc(C(F)(F)F)cc1)c1ccc(Cl)cc1 | 10 | 0.005 | 2000
O=C1c2ccccc2C(=O)N1CCCOC(=S)N(C(=O)c1cccc([N+](=O)[O-])c1)c1ccc(Cl)cc1 | 53 | 29 | 1.8
Cc1ccc2c(c1)C(=O)N(CCOC(=S)N(C(=O)c1cccc([N+](=O)[O-])c1)c1ccc(Cl)cc1)C2=O | > 100 | 0.05 | > 2000
O=C1c2ccccc2C(=O)N1CCOC(=S)N(C(=O)c1ccccc1)c1ccccc1 |  | 0.4 | 
O=C1c2ccccc2C(=O)N1CCOC(=S)N(C(=O)c1ccco1)c1cc(Cl)cc(Cl)c1 | > 100 | > 100 | 

SMILES | CC50 [1] [µM] | EC50 [2] [µM] | selectivity ratio [3]
O=C1c2ccccc2C(=O)N1CCOC(=S)N(C(=O)c1cccnc1Cl)c1ccc(Cl)cc1 |  | 0.005 | 
O=C1c2ccccc2C(=O)N1CCOC(=S)N(C(=O)c1ccccc1[N+](=O)[O-])c1ccc(Cl)cc1 | 21 | 0.07 | 300
Cc1ccc(N(C(=O)c2ccc(Cl)c([N+](=O)[O-])c2)C(=S)OCCN2C(=O)c3ccccc3C2=O)cc1 | 47 | 0.06 | 783
Cc1ccc(N(C(=O)c2cccc([N+](=O)[O-])c2)C(=S)OCCN2C(=O)c3ccccc3C2=O)cc1 | 100 | 0.02 | 5000
Cc1ccc(N(C(=O)c2cccc(C)c2)C(=S)OCCN2C(=O)c3ccccc3C2=O)cc1 | > 100 | 0.04 | > 2500
Cc1ccc2c(c1)C(=O)N(CCOC(=S)N(C(=O)c1cccs1)c1ccc(Cl)cc1)C2=O | > 100 | 0.02 | > 5000
O=C1c2ccccc2C(=O)N1CCOC(=S)N(C(=O)c1ccccc1)c1ccc(Cl)cc1 |  | 0.1 | 
Cc1ccc(N(C(=O)c2c(Cl)cccc2Cl)C(=S)OCCN2C(=O)c3ccccc3C2=O)cc1 | 22 | 9 | 2.4
O=C1c2ccccc2C(=O)N1CCOC(=S)N(C(=O)c1ccc(Cl)c(Cl)c1)c1ccc(Cl)cc1 | 35 | 0.009 | 3890
Cc1ccc(N(C(=O)c2ccccc2[N+](=O)[O-])C(=S)OCCN2C(=O)c3ccccc3C2=O)cc1 | 100 | 0.4 | 250
CCCCCOc1ccc(C(=O)N(C(=S)OCCN2C(=O)c3ccccc3C2=O)c2ccc(F)cc2)cc1 | > 100 | 8.5 | > 11.8
O=C1c2ccccc2C(=O)N1CCOC(=S)N(C(=O)c1ccc(Cl)cc1)c1ccc(Cl)cc1 |  | 0.025 | 
Cc1ccc(N(C(=O)c2cc(F)ccc2F)C(=S)OCCN2C(=O)c3ccccc3C2=O)cc1 | 62 | 0.04 | 1550
COc1cccc(OC)c1C(=O)N(C(=S)OCCN1C(=O)c2ccccc2C1=O)c1ccc(Cl)cc1 | 69 | 0.4 | 172
Cc1ccc(N(C(=O)c2ccccc2C)C(=S)OCCN2C(=O)c3ccccc3C2=O)cc1 | > 100 | 0.2 | > 500
Cc1ccc(C(=O)N(C(=S)OCCN2C(=O)c3ccccc3C2=O)c2ccc(C)cc2)cc1 | 83 | 0.02 | 4150
Cc1ccc(N(C(=O)c2cc(F)cc(F)c2)C(=S)OCCN2C(=O)c3ccccc3C2=O)cc1 | 54 | 0.05 | 1080
O=C1c2ccccc2C(=O)N1CCOC(=S)N(C(=O)c1cc(F)cc(F)c1)c1ccc(Cl)cc1 | 59 | 0.007 | 8430
O=C1c2ccccc2C(=O)N1CCOC(=S)N(C(=O)c1ccc(Br)cc1)c1ccc(Br)cc1 | 73 | 0.035 | 2090
O=C1c2ccccc2C(=O)N1CCOC(=S)N(C(=O)c1cccc([N+](=O)[O-])c1)c1c(Cl)cccc1Cl | 58 | 17 | 3.4
O=C1c2ccccc2C(=O)N1CCOC(=S)N(C(=O)c1cc([N+](=O)[O-])ccc1Cl)c1ccc(Cl)cc1 | 45 | 0.07 | 643
O=C1c2ccccc2C(=O)N1COC(=S)N(C(=O)c1cccc([N+](=O)[O-])c1)c1ccc(Cl)cc1 | > 100 | > 100 | 
O=C1c2ccccc2C(=O)N1CCOC(=S)N(C(=O)c1cccc([N+](=O)[O-])c1)c1c(Cl)cc(Cl)cc1Cl | 20 | > 20 | 
O=C1c2ccccc2C(=O)N1CCOC(=S)N(C(=O)c1ccc(Cl)nc1)c1ccc(Cl)cc1 |  | 0.006 | 
